Most compounds without a hit are left out; they make up all but 2% or so of the library.
HSP90 inh: blocks HSP90-mediated luciferase refolding in reticulocyte lysate. 290,000 compounds, 0.91% hits. AID 1789. inhibition, % at 5.6 µM. Rabbit reticulocyte lysate, luciferase refolding luminescence, 3 h;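 active = inhibition above the screen-wide mean plus 3 SD, computed separately per campaign, cut at about 16% in these data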;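 also: 0% = DMSO wells and 100% = 60 µM geldanamycin wells; inhibitors lower the luminescence because luciferase stays unfolded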
FLuc inhib CS: counter-screen for luciferase assay inhibitors: firefly luciferase inhibition; inhibition, % at 10 µM; AID 1006; 200,000 compounds, 1.5% hits; ATPLite firefly luciferase biochemical luminescence, 10 min;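 active = inhibition above about 50% when tested at 10 µM, limit read from the data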
Target sequence (P08659 whole entry, looked up): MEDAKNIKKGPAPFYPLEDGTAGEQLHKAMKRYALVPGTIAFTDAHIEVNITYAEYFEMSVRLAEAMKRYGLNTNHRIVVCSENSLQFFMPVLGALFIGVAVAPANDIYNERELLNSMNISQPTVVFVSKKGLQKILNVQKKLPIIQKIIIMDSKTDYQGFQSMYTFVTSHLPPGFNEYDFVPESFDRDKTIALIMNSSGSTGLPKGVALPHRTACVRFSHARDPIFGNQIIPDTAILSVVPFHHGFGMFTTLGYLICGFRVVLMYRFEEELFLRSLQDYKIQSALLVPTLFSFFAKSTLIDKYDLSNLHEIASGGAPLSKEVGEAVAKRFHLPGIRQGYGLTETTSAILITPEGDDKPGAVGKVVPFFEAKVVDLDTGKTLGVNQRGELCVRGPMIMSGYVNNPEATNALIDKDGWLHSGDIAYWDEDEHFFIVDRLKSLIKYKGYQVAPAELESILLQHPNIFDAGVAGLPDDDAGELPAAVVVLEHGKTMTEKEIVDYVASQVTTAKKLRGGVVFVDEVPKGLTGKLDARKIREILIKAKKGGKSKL
PPC-1+TRAIL kill: PPC-1 cancer cell killing with TRAIL present | PPC-1 cells + TRAIL, ATPLite viability luminescence | 220,000 compounds, 0.41% hits | cell killing (% activity), % at 4 µM or 5 µM | AID 1443;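 active = cell killing above 50% in the first pass at 4 µM, then a duplicate retest at 5 µM averaging 50% or more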;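 also: plate controls were cells with TRAIL plus DMSO for no effect and medium-only wells lacking cells for full effect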
C8 TRAIL sens: caspase-8 TRAIL sensitization. NB7+C8 cells + TRAIL, ATPlite viability luminescence. inhibition (viability loss, TRAIL sensitization), % at 10 µM. 360,000 compounds, 1% hits. AID 624354;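 active = compounds causing at least 50% loss of cell viability in the single-dose screen, relative to plate controls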
FLuc act counter: affects firefly luciferase, flagging false hits in luciferase stimulation screens; P08659; ATPlite luciferase biochemical, luminescence, 10 min; 0 = ATP-free wells, 1 = DMSO control; activation factor at 10 µM; 200,000 tested, under 10 active;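 active = luciferase activation factor, scaled between plate controls, of at least 2 with compound at 10 µM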
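Material: Luciferase/luciferin reagent mix | Doses: Test compounds dosed from 2 mM stocks in 100% DMSO | Timing: 10 min incubation after luciferase reagent addition, room temperature | Measured by: Luminescence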
HSP90 confirm: HSP90 inhibition, confirmation assay; shares compounds with HSP90 inh; rabbit reticulocyte lysate, luciferase refolding luminescence, 3 h; inhibition, % at 5.9 µM; 2,300 compounds, 64% hits; AID 1846; in the data active = inhibition above about 18%;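 also: 0% = vehicle wells and 100% = reference inhibitor wells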
luciferase ctr: firefly luciferase inhibition, HSP90 counter-screen; shares compounds with HSP90 inh; AID 1847; inhibition, % at 5.9 µM; 2,300 compounds, 48% hits; purified native firefly luciferase, luminescence;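 active = inhibition above the mean inhibition of all tested sample wells plus 3 SD, cut at about 10% in these data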;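 also: 0% = DMSO with luciferase and 100% = wells lacking luciferase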
* = called active by the depositor; . = not tested or not shown.

SMILES | HSP90 inh | FLuc inhib CS | PPC-1+TRAIL kill | C8 TRAIL sens | FLuc act counter | HSP90 confirm | luciferase ctr
Cc1ccc(C(=O)Nc2ccc3ncccc3c2)cc1 | 50* | . | . | 90* | . | 71* | 58*
CCCc1c(C(=O)N/N=C(\C)c2ccccn2)nnn1-c1nonc1N | . | . | . | -1 | . | . | .
CCCn1c(/C=N/Nc2nc3ccccc3[nH]2)nc2ccccc21 | -5 | 10 | -2 | 26 | 0.9 | . | .
COc1ccc(OC)c(Cc2nnc(CCC(=O)NC3C4CC5CC(C4)CC3C5)o2)c1 (stereo unspecified) | 18* | -5 | . | 8 | 1 | -7 | -6
Cc1nc(C)n(CCNC(=O)c2ccco2)n1 | 36* | . | . | -5 | . | 5 | 2
COC(=O)c1ccccc1-c1ccc(/C=N/NC(N)=O)o1 | 0 | . | 22 | -11 | . | . | .
Nc1nnnn1/N=C/c1cc(Br)ccc1O | . | . | . | 9 | . | . | .
Cn1c2ccccc2c(=O)c2ccc(C#CC3(O)CCCCC3)cc21 | 59* | . | . | 86* | . | 66* | 65*
COc1ccc(CC(=O)Nc2ccc(-c3cn4ccccc4n3)cc2)cc1OC | -1 | 18 | 25 | 15 | 0.8 | . | .
O=C(Nc1nc2cc3c(cc2s1)OCCO3)c1ccc(N2C(=O)CCC2=O)cc1 | 3 | . | 17 | -2 | . | . | .
Cc1cccc(S(=O)(=O)NC(=O)C2(C)CCN2C(=O)c2sccc2C)c1 (stereo unspecified) | . | . | . | 0 | . | . | .
Cc1ccc(NC(=S)NC(=O)C2CC2)c(C)c1 | 31* | . | . | -17 | . | -10 | -18
COc1ccc(N(C(=O)c2ccco2)S(=O)(=O)c2ccc(F)cc2)cc1 | 17* | -7 | 25 | 2 | 1.1 | 0 | -4
O=C(NCCc1ccccc1)c1ccc2c(c1)OCCO2 | 85* | . | . | 83* | . | 97* | 89*
Cc1ccc(S(=O)(=O)/N=C2\C(=O)c3ccccc3C([O-])=C2n2cc[n+](CCC(C)C)c2)cc1 | -2 | -3 | -7 | 37 | 1 | . | .
O=C(NCCOc1ccccc1)c1ccc2c(c1)OCO2 | 48* | 51* | 27 | 24 | 0.5 | 71* | 67*
CCOc1ccc(CCNC(=O)C2CCN(c3nn4c(=O)cc(C)nc4s3)CC2)cc1 | 18* | -1 | 21 | 32 | 1 | -9 | -12
CCOC(=O)C1CCCN(C(=O)c2sc3nc(-c4ccc(OC)cc4)cn3c2C)C1 (stereo unspecified) | 46* | -6 | 3 | -6 | 1.1 | 45* | -7
CCn1ccc(C(=O)Nc2ccc(Cl)cn2)n1 | 2 | 11 | 15 | 2 | 0.9 | . | .
COc1ccc(CCNC(=O)c2ccc3c(c2)OCCO3)cc1 | 3 | 48 | 24 | 16 | 0.5 | . | .
CCNC(=O)N(C)C[C@H]1N[C@@](C)(C(=O)OC)[C@H]2C(=O)N(C)C(=O)[C@@H]12 | . | . | . | 3 | . | . | .
CN(C)CCn1c2c(c(SCC(=O)Nc3ccc4c(c3)OCCO4)nc1=O)CCCC2 | . | . | . | -7 | . | . | .
COc1ccc(-c2coc3c(C(=O)Nc4cccnc4)cccc23)c(C)c1 | . | . | . | 21 | . | . | .
CSCCC(NC(=O)COc1ccccc1)C(=O)N1CCCC(C(F)(F)F)C1 (stereo unspecified) | . | . | . | -15 | . | . | .
Clc1ccc(OCCN2CCOCC2)cc1 | 18* | . | . | 6 | . | -5 | -5
SMILES | HSP90 inh | FLuc inhib CS | PPC-1+TRAIL kill | C8 TRAIL sens | FLuc act counter | HSP90 confirm | luciferase ctr
OC(COc1cccc2ccccc12)CN1CCOCC1 (stereo unspecified) | . | . | . | -5 | . | . | .
Cc1ccc(Nc2nc(N)c3ccccc3n2)cc1C | 26* | . | . | 79* | . | 53* | 37*
Cc1nc(NC(=O)c2ccccc2)sc1-c1csc(Nc2ccc(C(=O)O)cc2)n1 | 31* | . | 4 | 18 | . | 8 | -26
CCC(=O)NC1=C(Cl)C(=O)C(NC(=O)CC)=C(Cl)C1=O | 30* | . | 16 | 7 | . | 12 | 75*
Cc1cccc2sc(NNC(=O)c3ccc(S(=O)(=O)N4CCc5ccccc5C4)cc3)nc12 | 5 | -4 | 24 | 15 | 1 | . | .
COc1ccc(S(=O)(=O)N2CCCCC2)cc1NC(=O)c1ccc([N+](=O)[O-])o1 | 0 | -5 | 23 | 34 | 1.1 | . | .
COc1cccc(/C=N/Nc2ncnc(N)c2[N+](=O)[O-])c1OC | 27* | 78* | -2 | 43 | 0.2 | 80* | 62*
c1c2c(cc3sc(N4CCCCC4)nc13)OCO2 | 25* | 80* | 50 | 47* | 0.2 | 59* | 52*
Nc1c(C(=O)Nc2ccccc2)nnn1-c1ccc2c(c1)OCCO2 | 24* | . | . | 46 | . | 45* | 31*
COc1ccc(NC(=O)CCNS(=O)(=O)c2cccc3nonc23)cc1 | -1 | . | . | -3 | . | . | .
CC(=O)c1cccc(NC(=O)Cn2cc3c(n2)CCCC3)c1 | 1 | -3 | 27 | -3 | 1 | . | .
CCOc1ccc2nc(NC(=O)c3ccco3)sc2c1 | 39* | . | . | 60* | . | 51* | 45*
CC1(C)OC(=O)C2=C(C[C@@H](C3CCCCC3)O[C@H]2c2ccc(Cl)cc2)O1 | . | . | . | 12 | . | . | .
O=C(c1cc2cc(Cl)ccc2[nH]1)N1CCN(c2ccccn2)CC1 | -3 | . | . | -22 | . | . | .
COc1ccc(C(=O)c2coc3ccc(O)c(CN4CCCC4)c23)cc1 | 50* | 0 | 10 | -4 | 1 | 0 | -5
CC(=O)Nc1nc(C)c(-c2csc(Nc3cccc(C(C)=O)c3)n2)s1 | 4 | . | . | 18 | . | . | .
O=C(N[C@@H]1C/C=C\C[C@H](CC(=O)N(CCO)Cc2ccccc2)C(=O)NC[C@@H](c2ccccc2)OC1=O)OCC1c2ccccc2-c2ccccc21 | . | . | . | 8 | . | . | .
Cc1ccccc1-c1csc(C(C)(O)c2cccnc2)n1 (stereo unspecified) | . | . | . | -8 | . | . | .
CCOc1ccc(OCc2ccc(C(=O)O)o2)cc1 | 90* | 9 | -20 | 4 | 0.9 | 92* | 60*
Cc1nn(C)c(C)c1NC(=O)Nc1ccc(Cl)c(Cl)c1 | -4 | -4 | 0 | 33 | 1 | . | .
O=C(Cn1c(=O)n(Cc2ccc(F)cc2)c(=O)c2ccccc21)NCC1CCCO1 (stereo unspecified) | 18* | . | . | -28 | . | -7 | -11
Cn1c(=O)c2ccccc2n(Cc2ccccc2Cl)c1=O | 28* | . | . | 7 | . | 1 | 1
c1ccc2nc(-c3ccncc3)ccc2c1 | 1 | 6 | 26 | -7 | 0.9 | . | .
COc1ccc(NC(=O)N2CCc3ccccc32)cc1 | 19* | 85* | 14 | 56* | 0.2 | 37* | 23*
COc1cc2nc(N(C)C)nc(N)c2cc1OC | 0 | -5 | 4 | 1 | 1.1 | . | .
Cc1cc(/C(N)=N/OC(=O)c2ccccc2Cl)no1 | 25* | . | 37 | 61* | . | 19* | 49*
O=C(Cn1ccc(NC(=O)OCc2ccccc2)nc1=O)NCCc1c[nH]c2ccccc12 | . | . | . | 5 | . | . | .

High-throughput results: PubChem BioAssay, several laboratories
